Measurements published in publication PMC7825275 (Cancer chemotherapy and pharmacology, 2019).

Tested on: patients with advanced solid tumors
Assay: Toxicity by grade
Assay type: in vivo, human
Method in brief: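 Adverse events were tabulated descriptively as maximum grade in three groups: the chemotherapy-only lead-in cycle, the first veliparib-containing cycle, and all cycles. CBC and serum chemistry including liver function tests were drawn weekly during cycles 1–2, then at the start of every cycle. Veliparib was oral, twice daily on days 1–7; carboplatin/paclitaxel were IV every 21 days.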

[1] = first cycle including veliparib with carboplatin and paclitaxel, n=73
[2] = veliparib with carboplatin and paclitaxel

C[C@]1(c2nc3c(C(N)=O)cccc3[nH]2)CCCN1 [veliparib]
31%: neutropenia highest grade 4, DLT assessment period [2]
2 (3) number of patients (%): Flushing, Any Grade [1] | Flushing, Grade 1 [1] | Hypoalbuminemia, Grade 2 [1] | Hypocalcemia, Any Grade [1] | Lymphocyte count decreased, Grade 1 [1] | Myalgia, Grade 2 [1] | Platelet count decreased, Grade 2 [1] | Rash maculopapular, Any Grade [1] | Rash maculopapular, Grade 1 [1] | Sepsis, Any Grade [1] | Sepsis, Grade 4 [1] | Vomiting, Grade 2 [1] | Weight loss, Any Grade [1] | Weight loss, Grade 1 [1]
7 patients: Febrile neutropenia or grade 3-4 neutropenia lasting more than 7 days (total across the dose levels)
14 (19) number of patients (%): Lymphocyte count decreased, Any Grade [1] | Neutrophil count decreased, Grade 3 [1] | White blood cell decreased, Grade 2 [1]
42 (57) number of patients (%): Neutrophil count decreased, Any Grade [1]
6 (8) number of patients (%): Myalgia, Grade 1 [1] | White blood cell decreased, Grade 1 [1]
0 number of patients (%): Fever, Grade 4 [1] | Flu like symptoms, Grade 2 [1] | Flu like symptoms, Grade 3 [1] | Flu like symptoms, Grade 4 [1] | Flushing, Grade 2 [1] | Flushing, Grade 3 [1] | Flushing, Grade 4 [1] | Headache, Grade 2 [1] | Headache, Grade 3 [1] | Headache, Grade 4 [1] | Hiccups, Grade 2 [1] | Hiccups, Grade 3 [1] | Hiccups, Grade 4 [1] | Hypoalbuminemia, Grade 3 [1] | Hypoalbuminemia, Grade 4 [1] | Hypocalcemia, Grade 1 [1] | Hypocalcemia, Grade 4 [1] | Hypomagnesemia, Grade 1 [1] | Hypomagnesemia, Grade 3 [1] | Hypomagnesemia, Grade 4 [1] | Hyponatremia, Grade 2 [1] | Hypophosphatemia, Grade 1 [1] | Hypophosphatemia, Grade 2 [1] | Hypophosphatemia, Grade 4 [1] | Insomnia, Grade 2 [1] | Insomnia, Grade 3 [1] | Insomnia, Grade 4 [1] | Mucositis oropharyngeal, Grade 2 [1] | Mucositis oropharyngeal, Grade 3 [1] | Mucositis oropharyngeal, Grade 4 [1] | Muscle weakness, Grade 3 [1] | Muscle weakness, Grade 4 [1] | Myalgia, Grade 3 [1] | Myalgia, Grade 4 [1] | Nausea, Grade 4 [1] | Non-cardiac chest pain, Grade 2 [1] | Non-cardiac chest pain, Grade 3 [1] | Non-cardiac chest pain, Grade 4 [1] | Paresthesia, Grade 2 [1] | Paresthesia, Grade 3 [1] | Paresthesia, Grade 4 [1] | Peripheral sensory neuropathy, Grade 2 [1] | Peripheral sensory neuropathy, Grade 3 [1] | Peripheral sensory neuropathy, Grade 4 [1] | Platelet count decreased, Grade 4 [1] | Presyncope, Grade 1 [1] | Presyncope, Grade 2 [1] | Presyncope, Grade 4 [1] | Pruritus, Grade 2 [1] | Pruritus, Grade 3 [1] | Pruritus, Grade 4 [1] | Purpura, Grade 2 [1] | Purpura, Grade 3 [1] | Purpura, Grade 4 [1] | Rash maculopapular, Grade 2 [1] | Rash maculopapular, Grade 3 [1] | Rash maculopapular, Grade 4 [1] | Sepsis, Grade 1 [1] | Sepsis, Grade 2 [1] | Sepsis, Grade 3 [1] | Sinus disorder, Grade 2 [1] | Sinus disorder, Grade 3 [1] | Sinus disorder, Grade 4 [1] | Tremor, Grade 2 [1] | Tremor, Grade 3 [1] | Tremor, Grade 4 [1] | Upper respiratory infection, Grade 1 [1] | Upper respiratory infection, Grade 3 [1] | Upper respiratory infection, Grade 4 [1] | Vomiting, Grade 3 [1] | Vomiting, Grade 4 [1] | Weight loss, Grade 2 [1] | Weight loss, Grade 3 [1] | Weight loss, Grade 4 [1]
4 (5) number of patients (%): Neutrophil count decreased, Grade 2 [1] | Platelet count decreased, Grade 3 [1]
28 (38) number of patients (%): Nausea, Any Grade [1]
1 (1) number of patients (%): Flu like symptoms, Any Grade [1] | Flu like symptoms, Grade 1 [1] | Hiccups, Any Grade [1] | Hiccups, Grade 1 [1] | Hypoalbuminemia, Grade 1 [1] | Hypocalcemia, Grade 2 [1] | Hypocalcemia, Grade 3 [1] | Hypomagnesemia, Any Grade [1] | Hypomagnesemia, Grade 2 [1] | Hyponatremia, Grade 3 [1] | Hyponatremia, Grade 4 [1] | Hypophosphatemia, Any Grade [1] | Hypophosphatemia, Grade 3 [1] | Insomnia, Any Grade [1] | Insomnia, Grade 1 [1] | Lymphocyte count decreased, Grade 4 [1] | Muscle weakness, Grade 2 [1] | Nausea, Grade 3 [1] | Neutrophil count decreased, Grade 1 [1] | Non-cardiac chest pain, Any Grade [1] | Non-cardiac chest pain, Grade 1 [1] | Paresthesia, Any Grade [1] | Paresthesia, Grade 1 [1] | Presyncope, Any Grade [1] | Presyncope, Grade 3 [1] | Purpura, Any Grade [1] | Purpura, Grade 1 [1] | Sinus disorder, Any Grade [1] | Sinus disorder, Grade 1 [1] | Tremor, Any Grade [1] | Tremor, Grade 1 [1] | Upper respiratory infection, Any Grade [1] | Upper respiratory infection, Grade 2 [1]
57%: neutropenia, frequency during the DLT assessment period [2]
9 (12) number of patients (%): Vomiting, Any Grade [1]
8 (11) number of patients (%): Lymphocyte count decreased, Grade 2 [1] | Myalgia, Any Grade [1]
5 (7) number of patients (%): Hyponatremia, Any Grade [1] | Nausea, Grade 2 [1]
1(1) number of patients (%): Muscle weakness, Grade 1 [1]
3 (4) number of patients (%): Headache, Any Grade [1] | Headache, Grade 1 [1] | Hypoalbuminemia, Any Grade [1] | Hyponatremia, Grade 1 [1] | Lymphocyte count decreased, Grade 3 [1] | Mucositis oropharyngeal, Any Grade [1] | Mucositis oropharyngeal, Grade 1 [1] | Pruritus, Any Grade [1] | Pruritus, Grade 1 [1] | White blood cell decreased, Grade 4 [1]
13 (18) number of patients (%): Platelet count decreased, Any Grade [1]
40 (55) number of patients (%): White blood cell decreased, Any Grade [1]
22 (30) number of patients (%): Nausea, Grade 1 [1]
17 (23) number of patients (%): White blood cell decreased, Grade 3 [1]
19%: neutropenia highest grade 3, DLT assessment period [2]
7 (10) number of patients (%): Peripheral sensory neuropathy, Any Grade [1] | Peripheral sensory neuropathy, Grade 1 [1] | Platelet count decreased, Grade 1 [1] | Vomiting, Grade 1 [1]
23 (31) number of patients (%): Neutrophil count decreased, Grade 4 [1]
